pIC50: −log10 of the molar value. Active and inactive are the calls of the source. The calls are words filed in the database; no cut-off is given here.
Assays:
MCF7 [1] = experiment: Down-regulation of Bcl-2 mRNA expression in human MCF7 cells at 2 to 10 uM incubated for 24 hrs by quantitative real time PCR method; type: functional, cell-based
How it was run: (§1)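 MCF-7 cells in DMEM/10% FBS were treated for 24 h at the indicated concentrations, then harvested, and mRNA levels were determined by qPCR.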

MCF7 [2] = experiment: Induction of cell cycle arrest in human MCF7 cells assessed as accumulation at G2/M phase at 7 uM incubated for 24 hrs by propidium iodide staining based FACS assay (reference value: 1.47%); type: functional
MCF7 [3] = experiment: Induction of apoptosis in human MCF7 cells assessed as early apoptotic cells level at 7 uM incubated for 24 hrs by annexin-V and propidium iodide staining based flow cytometry (reference value: 6.42%); type: functional
MCF7 [4] = experiment: Down-regulation of cyclin A1 mRNA expression in human MCF7 cells at 2 to 10 uM incubated for 24 hrs by quantitative real time PCR method; type: functional, cell-based; how it was run: as §1
MCF7 [5] = experiment: Induction of mitochondrial membrane potential loss in human MCF7 cells assessed as increase in JC1 dye monomer green fluorescence at 7 uM incubated for 24 hrs by JC1 dye based flow cytometry (reference value: 1.78%); type: functional
MCF7 [6] = experiment: Down-regulation of cyclin A2 mRNA expression in human MCF7 cells at 2 to 10 uM incubated for 24 hrs by quantitative real time PCR method; type: functional, cell-based; how it was run: as §1
MCF7 [7] = experiment: Induction of apoptosis in human MCF7 cells assessed as late apoptotic cells level at 7 uM incubated for 24 hrs by annexin-V and propidium iodide staining based flow cytometry (reference value: 1.85%); type: functional
MCF7 [8] = experiment: Potency index, ratio of IC50 for miltefosine to IC50 for test compound against human MCF7 cells by MTT assay; type: functional
MCF7 [9] = experiment: Induction of cell cycle arrest in human MCF7 cells assessed as accumulation at sub-diploid phase at 7 uM incubated for 24 hrs by propidium iodide staining based FACS assay (reference value: 7.26%); type: functional
MCF7 [10] = experiment: Antiproliferative activity against human MCF7 cells assessed as inhibition of cell proliferation incubated for 18 hrs followed by MTT addition for 4 hrs by MTT assay; type: functional, cell-based
How it was run: (§2)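 MTT assay. Cells were grown in DMEM with 10% FBS at 37 °C, 5% CO2, 90% relative humidity. 1 × 10⁴ cells per well were seeded and held 24 h, then exposed to compounds diluted in culture medium for 18 h. MTT (5 mg/mL stock) was added for a further 4 h.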

MDA-MB-231 [11] = experiment: Antiproliferative activity against human MDA-MB-231 cells assessed as inhibition of cell proliferation incubated for 18 hrs followed by MTT addition for 4 hrs by MTT assay; type: functional, cell-based; how it was run: as §2
MDA-MB-231 [12] = experiment: Inhibition of AKT Ser473 phosphorylation in human MDA-MB-231 cells at 2 uM incubated for 24 hrs by Western blotting method; type: cell-based
How it was run: (§3)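 After 24 h treatment, cells were washed in ice-cold PBS and lysed in RIPA buffer. Protein was measured by Bradford, equal amounts run on SDS-PAGE and transferred to PVDF. Blots were probed for p-Akt (Ser473) and total Akt, then 1 h with 1:5000 HRP anti-mouse IgG, with chemiluminescent detection. Densitometry was quantified against untreated control.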

MCF7 [13] = experiment: Induction of cell cycle arrest in human MCF7 cells assessed as accumulation at S phase at 7 uM incubated for 24 hrs by propidium iodide staining based FACS assay (reference value: 45.21%); type: functional
HEK293 = experiment: Antiproliferative activity against HEK293 cells assessed as inhibition of cell proliferation incubated for 18 hrs followed by MTT addition for 4 hrs by MTT assay; type: cell-based; conditions: Homo sapiens; how it was run: as §2
[14] = Antiproliferative activity against human DU145 cells assessed as inhibition of cell proliferation incubated for 18 hrs followed by MTT addition for 4 hrs by MTT assay; type: functional, cell-based; conditions: DU-145; how it was run: as §2
MCF7 [15] = experiment: Induction of cell cycle arrest in human MCF7 cells assessed as accumulation at G0/G1 phase at 7 uM incubated for 24 hrs by propidium iodide staining based FACS assay (reference value: 53.32%); type: functional
MCF7 [16] = experiment: Induction of apoptosis in human MCF7 cells assessed as necrotic cells level at 7 uM incubated for 24 hrs by annexin-V and propidium iodide staining based flow cytometry (reference value: 2.15%); type: functional
MCF7 [17] = experiment: Induction of apoptosis in human MCF7 cells assessed as viable cells level at 7 uM incubated for 24 hrs by annexin-V and propidium iodide staining based flow cytometry (reference value: 89.58%); type: functional
DU-145 [18] = experiment: Induction of cell cycle arrest in human DU145 cells assessed as accumulation at G0/G1 phase at 10 uM incubated for 24 hrs by propidium iodide staining based FACS assay (reference value: 53.66%); type: functional
DU-145 [19] = experiment: Induction of mitochondrial membrane potential loss in human DU145 cells assessed as increase in JC1 dye monomer green fluorescence at 10 uM incubated for 24 hrs by JC1 dye based flow cytometry (reference value: 2.81%); type: functional
DU-145 [20] = experiment: Induction of cell cycle arrest in human DU145 cells assessed as accumulation at G0/G1 phase at 5 uM incubated for 24 hrs by propidium iodide staining based FACS assay (reference value: 53.66%); type: functional
DU-145 [21] = experiment: Induction of mitochondrial membrane potential loss in human DU145 cells assessed as increase in JC1 dye monomer green fluorescence incubated for 24 hrs by JC1 dye based flow cytometry; type: functional, cell-based
DU-145 [22] = experiment: Induction of apoptosis in human DU145 cells assessed as necrotic cells level at 5 uM incubated for 24 hrs by annexin-V and propidium iodide staining based flow cytometry (reference value: 1.33%); type: functional
DU-145 [23] = experiment: Induction of cell cycle arrest in human DU145 cells assessed as accumulation at G0/G1 phase at 15 uM incubated for 24 hrs by propidium iodide staining based FACS assay (reference value: 53.66%); type: functional
DU-145 [24] = experiment: Induction of apoptosis in human DU145 cells assessed as viable cells level at 15 uM incubated for 24 hrs by annexin-V and propidium iodide staining based flow cytometry (reference value: 93.65%); type: functional
DU-145 [25] = experiment: Induction of apoptosis in human DU145 cells assessed as late apoptotic cells level at 10 uM incubated for 24 hrs by annexin-V and propidium iodide staining based flow cytometry (reference value: 2.96%); type: functional
DU-145 [26] = experiment: Induction of cell cycle arrest in human DU145 cells assessed as accumulation at S phase at 5 uM incubated for 24 hrs by propidium iodide staining based FACS assay (reference value: 39.44%); type: functional
DU-145 [27] = experiment: Induction of apoptosis in human DU145 cells assessed as viable cells level at 10 uM incubated for 24 hrs by annexin-V and propidium iodide staining based flow cytometry (reference value: 93.65%); type: functional
DU-145 [28] = experiment: Increase in Bax/Bcl-2 expression ratio in human DU145 cells at 15 uM incubated for 24 hrs by Western blotting method; type: functional, cell-based
How it was run: (§4)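 DU-145 cells were exposed for 24 h and lysed in RIPA buffer. Protein was quantified by Bradford, and equal amounts were run on SDS-PAGE, transferred to PVDF and immunoblotted, with chemiluminescent detection. Bax/Bcl-2 ratio was taken from 3 densitometric scans as mean SE versus control.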

DU-145 [29] = experiment: Induction of apoptosis in human DU145 cells assessed as necrotic cells level at 10 uM incubated for 24 hrs by annexin-V and propidium iodide staining based flow cytometry (reference value: 1.33%); type: functional
DU-145 [30] = experiment: Induction of apoptosis in human DU145 cells assessed as early apoptotic cells level at 5 uM incubated for 24 hrs by annexin-V and propidium iodide staining based flow cytometry (reference value: 2.06%); type: functional
DU-145 [31] = experiment: Induction of cell cycle arrest in human DU145 cells assessed as accumulation at S phase at 10 uM incubated for 24 hrs by propidium iodide staining based FACS assay (reference value: 39.44%); type: functional
DU-145 [32] = experiment: Increase in Bax protein expression in human DU145 cells at 5 to 15 uM incubated for 24 hrs by Western blotting method; type: functional, cell-based; how it was run: as §4
DU-145 [33] = experiment: Induction of mitochondrial membrane potential loss in human DU145 cells assessed as increase in JC1 dye monomer green fluorescence at 5 uM incubated for 24 hrs by JC1 dye based flow cytometry (reference value: 2.81%); type: functional
DU-145 [34] = experiment: Induction of cell cycle arrest in human DU145 cells assessed as accumulation at S phase at 15 uM incubated for 24 hrs by propidium iodide staining based FACS assay (reference value: 39.44%); type: functional
DU-145 [35] = experiment: Induction of apoptosis in human DU145 cells assessed as early apoptotic cells level at 10 uM incubated for 24 hrs by annexin-V and propidium iodide staining based flow cytometry (reference value: 2.06%); type: functional
DU-145 [36] = experiment: Induction of mitochondrial membrane potential loss in human DU145 cells assessed as increase in JC1 dye monomer green fluorescence at 15 uM incubated for 24 hrs by JC1 dye based flow cytometry (reference value: 2.81%); type: functional
DU-145 [37] = experiment: Induction of cell cycle arrest in human DU145 cells assessed as accumulation at G2/M phase at 5 uM incubated for 24 hrs by propidium iodide staining based FACS assay (reference value: 6.90%); type: functional
DU-145 [38] = experiment: Induction of apoptosis in human DU145 cells assessed as late apoptotic cells level at 15 uM incubated for 24 hrs by annexin-V and propidium iodide staining based flow cytometry (reference value: 2.96%); type: functional
DU-145 [39] = experiment: Potency index, ratio of IC50 for miltefosine to IC50 for test compound against human DU145 cells by MTT assay; type: functional
[40] = Reduction in Bcl-2 protein expression in human DU145 cells at 5 to 15 uM incubated for 24 hrs by Western blotting method; type: functional, cell-based; conditions: DU-145
DU-145 [41] = experiment: Induction of apoptosis in human DU145 cells assessed as necrotic cells level at 15 uM incubated for 24 hrs by annexin-V and propidium iodide staining based flow cytometry (reference value: 1.33%); type: functional
DU-145 [42] = experiment: Induction of apoptosis in human DU145 cells assessed as late apoptotic cells level at 5 uM incubated for 24 hrs by annexin-V and propidium iodide staining based flow cytometry (reference value: 2.96%); type: functional
DU-145 [43] = experiment: Induction of cell cycle arrest in human DU145 cells assessed as accumulation at G2/M phase at 15 uM incubated for 24 hrs by propidium iodide staining based FACS assay (reference value: 6.90%); type: functional
DU-145 [44] = experiment: Induction of apoptosis in human DU145 cells assessed as early apoptotic cells level at 15 uM incubated for 24 hrs by annexin-V and propidium iodide staining based flow cytometry (reference value: 2.06%); type: functional
DU-145 [45] = experiment: Induction of apoptosis in human DU145 cells assessed as viable cells level at 5 uM incubated for 24 hrs by annexin-V and propidium iodide staining based flow cytometry (reference value: 93.65%); type: functional
[46] = Antiproliferative activity against human PC3 cells assessed as inhibition of cell proliferation incubated for 18 hrs followed by MTT addition for 4 hrs by MTT assay; type: functional, cell-based; conditions: PC-3; how it was run: as §2
DU-145 [47] = experiment: Inhibition of AKT Ser473 phosphorylation in human DU145 cells at 15 uM incubated for 24 hrs by Western blotting method; type: cell-based; how it was run: as §3
DU-145 [48] = experiment: Induction of cell cycle arrest in human DU145 cells assessed as accumulation at G2/M phase at 10 uM incubated for 24 hrs by propidium iodide staining based FACS assay (reference value: 6.90%); type: functional

In the case of `CCCCCCCCCCOP(=O)(O)OCCSC(=S)N1CCCCC1`, the Activity (MCF7 [1]) was “Active”, the Activity (MCF7 [2]) was 0% and the Activity (MCF7 [3]) was 41.66%. For the same compound, the Activity (MCF7 [4]) was “Active”, the Activity (MCF7 [5]) was 44.62% and the Activity (MCF7 [6]) was “Active”. The Activity (MCF7 [7]) was 12.76%, the “Ratio IC50” value (MCF7 [8]) was 5 and the Activity (MCF7 [9]) was 23.81%. The pIC50 (MCF7 [10]) was 5.14, the pIC50 (MDA-MB-231 [11]) was 4.61 and the inhibition (MDA-MB-231 [12]) was “Active”. The Activity (MCF7 [13]) was 39.01%, the pIC50 (HEK293) was 4.15 and the pIC50 [14] was 4.53. The Activity (MCF7 [15]) was 60.99%, the Activity (MCF7 [16]) was 2.15% and the Activity (MCF7 [17]) was 43.43%.

For `CCCCCCCCCCCCCCCCOP(=O)(O)OCCSC(=S)N1CCCCC1`, the Activity (DU-145 [18]) was 61.15%, the Activity (DU-145 [19]) was 30.84% and the Activity (DU-145 [20]) was 59.09%. For the same compound, the Activity (DU-145 [21]) was “Dose-dependent effect”, the Activity (DU-145 [22]) was 1.64% and the Activity (DU-145 [23]) was 67.13%. For the same compound, the Activity (DU-145 [24]) was 78.81%, the Activity (DU-145 [25]) was 4.52% and the Activity (DU-145 [26]) was 35.26%. The pIC50 (MCF7 [10]) was 4.54, the pIC50 (MDA-MB-231 [11]) was 4.00 and the Activity (DU-145 [27]) was 83.02%. The Activity (DU-145 [28]) was “Active”, the Activity (DU-145 [29]) was 1.4% and the Activity (DU-145 [30]) was 9%. For the same compound, the Activity (DU-145 [31]) was 32.94%, the Activity (DU-145 [32]) was “Active” and the Activity (DU-145 [33]) was 3.68%. The Activity (DU-145 [34]) was 27.27%, the Activity (DU-145 [35]) was 11.06% and the Activity (DU-145 [36]) was 9.29%. The Activity (DU-145 [37]) was 5.65%, the Activity (DU-145 [38]) was 6.33% and the pIC50 (HEK293) was under 4.00. For the same compound, the “Ratio IC50” value (DU-145 [39]) was 2, the pIC50 [14] was 4.83 and the Activity [40] was “Active”. The Activity (DU-145 [41]) was 2.21%, the Activity (DU-145 [42]) was 2.91% and the Activity (DU-145 [43]) was 5.6%. For the same compound, the Activity (DU-145 [44]) was 12.65%, the Activity (DU-145 [45]) was 86.45% and the pIC50 [46] was 4.46. The inhibition (DU-145 [47]) was “Active” and the Activity (DU-145 [48]) was 5.92%.
